For test [1], the system named is Erk1/2. In words: Erk1/2 phosphorylation in 293T cells, Western blot. The format is cell-based. Conditions: not serum starved. In short, it runs like this: (§1)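 293T cells (1×10^6) transfected 24 h after plating with Flag-tagged wild-type or mutant Brk using polyethylenimine. Lysed 48 h post-transfection in RIPA buffer (pH 7.5) with protease and phosphatase inhibitors, then SDS-PAGE and PVDF blotting.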

Another test deals with β-catenin. Briefly: β-catenin phosphorylation and binding, immunoprecipitation from 293T cells. The format is cell-based. Conditions: 293T cells coexpressing β-catenin; for binding to β-catenin (in words): Flag antibody; for phosphorylation of β-catenin (in words): anti-phosphotyrosine; for binding and phosphorylation of β-catenin (in words): compared to wild-type Brk. The essentials:
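Flag-tagged β-catenin was coexpressed with Flag-Brk (wild-type or mutant) in 293T cells by PEI transfection, and lysates were made 48 h later in RIPA buffer. Lysate (1 mg/mL) was precleared on protein G agarose (1 h, 4 °C), incubated with 1 µg anti-β-catenin (1 h, 4 °C), then captured on protein G for 4 h at 4 °C. After three RIPA washes, SDS elution and blotting, membranes were probed with anti-phosphotyrosine and anti-β-catenin, then reprobed with anti-Flag for Brk association.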

The test system of test [2] is Erk1/2. In kind it is cell-based. Conditions: 293T cells, serum starved, 10 ng/mL EGF for 2.5 min. In short, it runs like this:
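293T cells were PEI-transfected with Flag-Brk (wild-type or mutant) and serum-starved overnight. They were then stimulated with 10 ng/mL EGF for 2.5 min, lysed in RIPA buffer with inhibitors, and resolved by SDS-PAGE on PVDF. Blots were probed for phospho-Erk1/2 (Thr202/Tyr204), total Erk1/2 and Flag.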

The test system of a further test is ErbB2. Briefly: ErbB2 interaction, co-immunoprecipitation. The format is binding. Conditions: 293T cells cotransfected with ErbB2 and Brk; ErbB2 immunoprecipitated. In short, it runs like this: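 Flag-tagged wild-type or mutant Brk and full-length ErbB2 were co-transfected into 293T cells with polyethylenimine (8 μL per μg DNA in 150 mM NaCl), 24 h after plating. Cells were lysed at 48 h in RIPA buffer with protease/phosphatase inhibitors. Lysate (1 mg/mL) was precleared on protein G agarose, then taken with 1 μg anti-ErbB2 (1 h, 4 °C) and protein G (4 h, 4 °C). After washing, blots were probed with anti-ErbB2 and anti-Flag.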

The test system of another test is MCF-10a cells. Briefly: Growth of stable MCF-10a cells. In kind it is cell-based. Conditions: MCF-10a stable cells; compared to Brk WT.
The test system of a further test is p130Cas. In words: Cas phosphorylation in 293T cells, Western blot. The format is cell-based. Conditions: 293T cells cotransfected with Brk and Cas. In short, it runs like this: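 293T cells were cotransfected with V5-His-tagged p130Cas and Flag-tagged wild-type or mutant Brk using polyethylenimine, then harvested 48 h later in RIPA buffer with inhibitors. Lysates were analysed by SDS-PAGE and PVDF Western blotting. Probes were anti-phospho-p130Cas (Tyr249), anti-p130Cas and anti-Flag.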

The next test relates to SkBr3 cells. Briefly: Growth of stable SkBr3 cells. In kind it is cell-based.
In a further test the test system is Akt and Erk1/2. In words: Akt and Erk1/2 activation in SkBr3 cells. In kind it is cell-based. Conditions: SkBr3 breast cancer cells.
A further test deals with Akt. Briefly: Akt phosphorylation in 293T cells, Western blot. The format is cell-based. Conditions: phospho-Akt (Ser473). In short, it runs like this:
as §1

In another test the test system is STAT3. In words: STAT3 phosphorylation in 293T cells, Western blot. In kind it is cell-based. Conditions: compared to control cells or wild-type Brk. In short, it runs like this:
as §1

Test [3] deals with NIH-3T3 cells. In words: Anchored growth of stable NIH-3T3 cells. Conditions: NIH-3T3 stable cells, 20 000 cells plated in duplicate; hemocytometer. In kind it is cell-based. In short, it runs like this: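 NIH-3T3 lines stably expressing wild-type or mutant Brk were made by MSCV-PIG retroviral infection with 8 µg/mL Polybrene. Selection used puromycin (2 µg/mL) from 48 h postinfection, and lines with equivalent GFP expression were used. Cells (20 000) were plated in duplicate in 12-well plates. At each time point over several days they were trypsinized and counted by hemocytometer. Representative of three experiments; standard deviations shown.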

The test system of test [4] is NIH-3T3 cells. Briefly: Nonanchored growth of stable NIH-3T3 cells. The format is cell-based. Conditions: NIH-3T3 stable cells, low attachment plates, day 6, triplicate. The essentials:
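NIH-3T3 lines stably expressing Brk were made by retrovirus with puromycin selection and matched for GFP expression. Cells (20 000) were seeded in triplicate in 24-well low-attachment plates. On day 6 they were centrifuged, resuspended in trypsin and counted by hemocytometer. Representative of two experiments; standard deviations shown.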

Turning to “L16F: Brk mutant, SH3 domain, identified in clear cell renal cell carcinoma”, the “Erk1/2 phosphorylation (in words)” value in the test on Erk1/2 [1] is reported as “increased phosphorylation of Erk1/2 compared to wild-type Brk”. For the same substance, in the test with β-catenin, the “binding to β-catenin (in words)” value is listed as “decreased interaction with the protein” and the “phosphorylation of β-catenin (in words)” value is listed as “not able to phosphorylate β-catenin”. Also, in the test with Erk1/2 [2], the “Erk1/2 phosphorylation after EGF stimulation (in words)” value is “no appreciable difference between wild-type and L16F Brk following stimulation with EGF”. For the same substance, the “interaction with ErbB2 (in words)” value in the test with ErbB2 is recorded as “increased interaction with ErbB2 compared to wild-type Brk”. Further, the “proliferation (in words)” value in the test on MCF-10a cells is “reduced proliferation relative to wild-type Brk”. Also, in the test on p130Cas, the “expression of Brk upon coexpression with Cas (in words)” value is “decreased expression” and the “phosphorylation of Cas (in words)” value is reported as “decreased phosphorylation of Cas”.
Regarding “L343F: Brk mutant, kinase domain, identified in cutaneous squamous cell carcinoma”, the “binding and phosphorylation of β-catenin (in words)” value in the test on β-catenin was “greater binding and phosphorylation of β-catenin as compared to wild-type Brk”. The “anchored or nonanchored cell growth (in words)” value in the test with SkBr3 cells was “no increase in anchored or nonanchored cell growth”. Moreover, the “activation of Akt and Erk1/2 (in words)” value with Akt and Erk1/2 is “increased activation of both Akt and Erk1/2”. For the same substance, the “phosphorylation of Cas (in words)” value in the test on p130Cas is “greater phosphorylation of Cas compared to wild-type Brk”.
In the case of “N317S: Brk mutant, kinase domain, identified in ovarian carcinoma”, in the test with Erk1/2 [1], the “Erk1/2 phosphorylation (in words)” value is recorded as “still phosphorylated”. Also, in the test on β-catenin, the “binding to β-catenin (in words)” value is listed as “bound normally to β-catenin” and the “phosphorylation of β-catenin (in words)” value is given as “unable to phosphorylate the protein”. In addition, the “Akt phosphorylation (in words)” value with Akt is listed as “still phosphorylated”. Also, the “phosphorylation of STAT3 (in words)” value with STAT3 is listed as “decrease in phosphorylation of STAT3”.
For “P450L: Brk mutant, C-terminal tail adjacent to the inhibitory tyrosine, identified in pancreatic cancer”, the “anchored cell growth (in words)” value in the test on NIH-3T3 cells [3] is “did not survive past Day 6”.
On to “R131L: Brk mutant, SH2 domain, found in gastric cancer”, for which the “binding and phosphorylation of β-catenin (in words)” value in the test on β-catenin was “greater binding and phosphorylation of β-catenin as compared to wild-type Brk”. In addition, the “phosphorylation of Cas (in words)” value in the test with p130Cas is “greater phosphorylation of Cas compared to wild-type Brk”.
Consider “V253M: Brk mutant, kinase domain, identified in head and neck squamous cell carcinoma”, for which the “phosphorylation of STAT3 (in words)” value in the test with STAT3 is reported as “decrease in phosphorylation of STAT3”.
On to “WT: Flag-tagged wild-type full length Brk (PTK6)”, for which, in the test on NIH-3T3 cells [3], the “anchored cell growth (in words)” value is recorded as “increased cell growth compared to empty vector cells”. For the same substance, the “nonanchored cell growth (in words)” value in the test on NIH-3T3 cells [4] was “increase in nonanchored growth”.

These data come from article PMC4757811 (Biochemistry, 2015).
